Only some compounds are listed: those with a hit (about 0.9% of all), similar ones and a draw of the others.
PolyA inhibitor – yeast polyadenylation inhibition; 300,000 tested, 0.02% active; AID 1875; activity score, % at 12 µM; S. cerevisiae SKY197-pL101 polyadenylation reporter, beta-gal luminescence; efflux-impaired pdr1/pdr3 knockout yeast; score 100 = 6 SD above DMSO;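 active means lowest replicate activity score at least 50, where 100 means six control SD above control mean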;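 further: yeast exposed to compound for 9 h at 30 °C; higher score means more reporter readthrough which indicates perturbed polyadenylation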
DDE Tn6 FP inh – disrupts Tn6 cyclic peptide binding to fibrin D-Dimer-E complex. P02675. Fibrin DD(E) TRITC-Tn6 fluorescence polarization displacement. inhibition, % at 8.3 µM. 370,000 tested, 0.21% active. AID 720509;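 active means inhibition above a per-campaign cutoff: mean of compounds within control limits plus 3 SD, cut at about 15% in these data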;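 further: 0% = median of all compound wells on the plate and 100% = blocking peptide control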
Target sequence (P02675 whole entry, looked up): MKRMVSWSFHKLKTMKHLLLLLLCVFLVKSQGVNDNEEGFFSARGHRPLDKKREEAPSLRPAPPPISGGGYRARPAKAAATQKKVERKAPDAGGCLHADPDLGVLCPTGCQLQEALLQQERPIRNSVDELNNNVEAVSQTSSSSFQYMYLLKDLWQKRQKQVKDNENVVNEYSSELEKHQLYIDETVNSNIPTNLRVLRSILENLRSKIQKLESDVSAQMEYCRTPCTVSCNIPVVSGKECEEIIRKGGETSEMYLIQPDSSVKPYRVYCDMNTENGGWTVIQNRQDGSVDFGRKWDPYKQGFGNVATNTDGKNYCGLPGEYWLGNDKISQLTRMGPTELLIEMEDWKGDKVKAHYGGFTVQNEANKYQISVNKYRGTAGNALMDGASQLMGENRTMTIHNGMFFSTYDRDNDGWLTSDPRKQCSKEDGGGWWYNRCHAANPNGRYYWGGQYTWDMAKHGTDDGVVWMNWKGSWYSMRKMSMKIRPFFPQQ
SKN-1 inh – inhibitors of C. elegans SKN-1 | C. elegans VP596 Pgst-4::GFP/RFP ratio, acrylamide-induced, 24 h | inhibition, % at 21.8 µM | 360,000 tested, 0.49% active | AID 624304;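 active means interference check ratio from 0.5 to 1.5 plus GFP to RFP signal ratio inhibition reaching or exceeding a fixed threshold, cut at about 30% in these data, passing the limit was not always enough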
Tn7 DDE FP – inhibitors of Tn7 peptide binding to human fibrin DD(E); 370,000 tested, 0.13% active; inhibition, % at 8.3 µM; P02675; FP displacement of FITC-Tn7 peptide from fibrin DD(E); 0% = median of compound wells per plate;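 active means inhibition above the mean of compounds falling within the control limits plus 3 SD of them, cut at about 14% in these data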;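 further: 0% = plate median of compound wells and 100% = 10 µM Aha-Tn7 peptide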
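Test system – human fibrin DD(E) · Times – 10 min preincubation, 3 h with tracer, room temperature · Detection – fluorescence polarization of the labelled Tn7 tracer · Measure – percent inhibition normalized to high-control wells · Benchmarks – high control wells with 10 µM unlabelled Aha-Tn7 peptide (full inhibition) · Repeats – singlicate testing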
MT1-MMP act inh – inhibitors of human MT1-MMP activation; GFP/RFP ratio change, % at 20 µM; HT1080 RFP-PRO-GFP cells, GFP/RFP ratio fluorescence, overnight; percent of plate control window, DMSO zero; 360,000 tested, 0.061% active; P50281;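 active means GFP/RFP ratio change of at least 30% with cell ATP level not reduced by more than half and red fluorescence within 50% of control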
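Assay system: HT1080 RFP-PRO-GFP cells | Dosing: 20 µM single dose, 1% DMSO | Incubation: Cells overnight before dosing, compound overnight, 37 °C, 5% CO2 | Evaluation: GFP/RFP fluorescence ratio | Control set: DMSO-only wells and HT1080 RFP-L50D-GFP cell wells as references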
DAGLB inhibitor – diacylglycerol lipase beta (human) inhibition. Q8NCG7. HEK293T DAGLB membrane lysate, EnzChek fluorogenic substrate. inhibition, % at 5.17 µM. 340,000 tested, 0.059% active; in the data active means inhibition above about 34%;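 further: 0% = enzyme with vehicle and 100% = wells lacking enzyme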
* = called active by the depositor; ? = inconclusive; / = no result given.

SMILES | PolyA inhibitor | DDE Tn6 FP inh | SKN-1 inh | Tn7 DDE FP | MT1-MMP act inh | DAGLB inhibitor
CCOC(=O)CC[C@@H]1CC[C@]2(CCCN(Cc3ccc(OC)cc3)C2)O1 | / | 2.7 | / | -4.2 | / | /
COc1ccccc1C(=O)Nc1ccc(Br)cc1C | -25.9 | 2.5 | 54.0* | -0.4 | -8.1 | -5.9
C(=C\c1ccc2ccccc2n1)/c1ccccc1 | -22.7 | 0.3 | 84.3* | 0.6 | 4.2 | -8.5
COc1ccc(CN2C(=O)CS/C2=N/N=C/c2ccccc2)cc1 | -9.8 | 1.9 | 52.6* | -5.0 | 1.4 | /
Nn1c(SCC(=O)Nc2ccccc2-c2ccccc2)nnc1-c1cc(-c2ccc(F)cc2)n[nH]1 | / | -0.8 | / | 7.2 | / | /
COc1ccccc1NC(=O)c1ccc(CN2CCOCC2)cc1 | 5.7 | 9.8 | 36.0* | -3.9 | 4.0 | 1.9
O=C(N=C1N=C2C=CC(Br)=CN2Cc2ccccc21)c1ccc([N+](=O)[O-])cc1[N+](=O)[O-] | -27.9 | 3.8 | 60.4* | 3.3 | -4.2 | -1.1
CCCCCCCCC[n+]1cccc2c3ccccc3ccc21 | -9.2 | / | 14.8 | / | -47.3 | 4.8
COc1ccc(S[C@]2(C(=O)N(C)C)CC(=O)N(C(=O)C3CC3)[C@@H]2c2ccc(OC)cc2)cc1 | / | 1.4 | / | 1.2 | / | /
c1ccc2c(c1)NC(c1ccncc1)n1c-2nc2ccccc21 (centres undefined) | -3.2 | -6.9 | 33.7* | -8.8 | -17.2 | 0.1
CCN1/C(=C(\O)c2ccccc2)C(=O)c2ccccc2S1(=O)=O | -6.6 | -4.5 | 44.1* | 0.8 | -8.8 | -1.1
Cc1cc2ccccn2c1C(=O)Nc1cccc(Cl)c1 | / | -8.9 | 62.3* | 4.2 | -11.1 | -1.4
COC1=C[C@H](C(=O)NCc2ccccn2)[C@@]2(C)Cc3ccccc3[C@H]2CC1=O | / | 1.5 | / | 5.6 | / | /
CC1=CC(c2ccccc2)n2nc(NS(=O)(=O)c3ccc(C)cc3)nc2N1 (centres undefined) | / | -0.7 | 8.9 | 11.2 | -2.6 | -0.6
CCOC(=O)c1c(C)c(C)n2c1NC(=O)C2 | / | 9.0 | 46.4* | -3.1 | -1.1 | /
O=C(c1ccc(S(=O)(=O)NCc2ccco2)cc1)N1CCN(c2ccc(F)cc2)CC1 | / | -5.6 | 33.0* | 8.8 | 2.8 | -0.7
O=C(NCc1ccccc1)Nc1ccccc1C(=O)N1CCCC1 | / | 3.9 | / | 7.3 | / | /
O=C(c1ccc(F)cc1Cl)N(Cc1ccccn1)CC1CCCO1 (centres undefined) | / | -7.8 | / | -2.2 | / | /
Cc1ccc(-c2nn3c(C)nnc3s2)cc1NC(=O)CSc1ccc(Cl)cc1 | 87.9* | -4.7 | -2.1 | -5.0 | 6.3 | -1.3
CCOC(=O)[C@]12CCCCC/C=C\1N(CCc1ccc(Cl)cc1)C(=O)[C@H]2CC(=O)N1CCSCC1 | / | 7.9 | / | 1.5 | / | /
COc1ccc(CC(=O)N2CCCC(C)C2)cc1 (centres undefined) | -11.5 | -3.3 | 37.3* | 3.9 | -2.3 | 0.5
O=C(NC1CCCCN(Cc2cccc(F)c2)C1=O)c1ccc(F)cc1 (centres undefined) | / | 1.3 | / | 3.7 | / | /
S=C(Nc1ccccc1)Nc1nc2ccccc2n1CCOc1ccc(Cl)cc1 | 24.4 | 8.3 | 58.9* | 1.3 | 8.7 | -4.5
C[C@@H]1CN([C@H](C)CO)C(=O)c2cc(NC(=O)Nc3ccc(C(F)(F)F)cc3)ccc2O[C@H]1CN(C)C(=O)Nc1ccc(F)cc1 | / | -6.5 | 12.4 | 2.1 | 13.3 | -1.4
Cc1ccc(-c2cc3nc(-c4ccco4)cc(N4CCN(Cc5ccoc5)CC4)n3n2)cc1 | / | 4.6 | / | 4.8 | / | /
SMILES | PolyA inhibitor | DDE Tn6 FP inh | SKN-1 inh | Tn7 DDE FP | MT1-MMP act inh | DAGLB inhibitor
CC(C)(C)OC(=O)/C=C/[C@@H](CC1CCCC1)Sc1ccc(C(C)(C)C)cc1 | / | -5.8 | / | -0.7 | / | /
Cc1cc(C)n(Cc2ccc(C(=O)NCc3ccco3)o2)n1 | 0.0 | 0.8 | 35.8* | -1.7 | 0.5 | -2.9
Cc1cccc(C)c1OCC(=O)Nc1nnc(C2CCCO2)s1 (centres undefined) | -0.7 | -5.9 | 36.5* | 0.8 | -6.0 | -1.2
Oc1cc2c(c(Cl)c1O)CCNCC2c1ccccc1 (centres undefined) | -17.9 | 2.3 | 42.4* | 2.1 | -6.4 | 2.0
Cc1cccnc1Nc1nc(-c2ccc(F)cc2)cs1 | -15.1 | 0.4 | 42.4* | 3.5 | 1.3 | -9.0
CC1(C)CC(=O)C=C(NNC(=O)c2cccnc2)C1 | 3.0 | 5.3 | -13.4 | 8.9 | -1.2 | /
CC(C)C[C@H](NC1(C(=O)NCCc2c[nH]c3ccccc23)CCOCC1)C(=O)NCCCc1ccccc1 | / | -3.1 | / | 6.3 | / | /
CCOc1ccc(-c2csc(N3CCC(C(N)=O)CC3)n2)cc1 | / | 0.0 | / | -4.8 | / | /
Cc1ccc(/C=C/c2ccc3cccc(O)c3n2)s1 | -19.9 | -1.5 | 34.7* | -2.3 | 5.9 | -7.5
CCc1ccc(Oc2c(Cl)cnn(-c3ccc(C)cc3)c2=O)cc1 | / | -1.8 | / | 5.5 | / | /
CC(=NNC(=S)Nc1cccc(Cl)c1)c1ccccn1 | / | -3.8 | 38.8* | 4.2 | 14.7 | 15.8
CN(C)c1oc(-c2ccco2)nc1C#N | 1.3 | -4.7 | 59.2* | 0.9 | 3.7 | -5.4
c1ccc2c(-c3csc(-c4ccncc4)n3)c[nH]c2c1 | -11.8 | 4.2 | 19.8 | 3.1 | -7.4 | -0.3
O=c1[nH]c2cc(Cl)c(Br)cc2o1 | / | 1.8 | 35.4* | 2.6 | 0.6 | 2.2
COc1cccc2cc(-c3nc4ccccc4o3)c(=O)oc12 | 102.7* | 0.7 | -11.1 | 7.6 | 4.9 | -0.6
O=C(CN(CCc1ccccc1)S(=O)(=O)c1cccs1)N1CCOCC1 | / | -1.2 | / | 2.3 | / | /
Cn1nc([N+](=O)[O-])c(C(C#N)c2ccccn2)c(Cl)c1=O (centres undefined) | / | 1.4 | 11.8 | 1.2 | -6.8 | -1.7
Cc1cc2ccccc2n1CCNC(=O)c1ccccc1 | 11.0 | 14.8 | 47.8* | 0.3 | 61.5 | 0.5
CN(CCO)C1CN(Cc2cn(Cc3ccccc3F)nn2)S(=O)(=O)C1 (centres undefined) | / | -3.0 | / | -2.4 | / | /
CCCCCOc1ccccc1C(=O)NCCC(=O)O | -3.8 | 6.8 | 38.2* | 4.4 | -0.2 | 2.4
CCCC1CCC2(CC1)CCC2OC(=S)Nc1ccccc1C(F)(F)F (centres undefined) | / | 2.2 | / | -6.3 | / | /
Cn1ccsc1=NC(=O)c1ccc(Cl)cc1 | -7.3 | 2.3 | 43.2* | 1.7 | -0.7 | -3.9
C[C@H](CO)N1C[C@H](C)[C@@H](CN(C)C(=O)Nc2ccc(C(F)(F)F)cc2)Oc2ccc(NC(=O)Nc3ccc(C(F)(F)F)cc3)cc2C1=O | / | 30.6* | -16.0 | -0.5 | 20.4 | 1.4
O=C(NCCO)c1cccc2c1C(=O)c1ccccc1-2 | ? | -3.3 | 2.8 | -6.3 | 1.4 | 0.3
